Compounds with a hit are over-represented: about 4.5% of the library has one in this group of screens.
NF-kB expr up = raises NF-kB expression in human neuronal cells; NF-kB reporter expression; stronger effect = higher value; fold change at 12.5 µM; 190,000 tested, 1.6% active; AID 1239; in the data active = fold change above about 3.3
PERK inhibitor = inhibitors of human PERK kinase. Q9NZJ5. CHO PERK-DD fusion, SEAP luminescence translation reporter. inhibition, % at 5.6 µM. 220,000 tested, 0.17% active. AID 1416;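 active = inhibition above the mean inhibition of all tested compounds plus 3 SD, set separately per screening campaign, cut at about 2.9% in these data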;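 also: PERK kinase domain activated by AP20187 dimerizer at 100 nM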
AHR activator = human AHR activation; AHR-responsive luciferase reporter cells, luminescence; activation, % at 5 µM; 320,000 tested, 2.5% active; in the data active = activation above about 47%
Target sequence (P35869 whole entry, looked up): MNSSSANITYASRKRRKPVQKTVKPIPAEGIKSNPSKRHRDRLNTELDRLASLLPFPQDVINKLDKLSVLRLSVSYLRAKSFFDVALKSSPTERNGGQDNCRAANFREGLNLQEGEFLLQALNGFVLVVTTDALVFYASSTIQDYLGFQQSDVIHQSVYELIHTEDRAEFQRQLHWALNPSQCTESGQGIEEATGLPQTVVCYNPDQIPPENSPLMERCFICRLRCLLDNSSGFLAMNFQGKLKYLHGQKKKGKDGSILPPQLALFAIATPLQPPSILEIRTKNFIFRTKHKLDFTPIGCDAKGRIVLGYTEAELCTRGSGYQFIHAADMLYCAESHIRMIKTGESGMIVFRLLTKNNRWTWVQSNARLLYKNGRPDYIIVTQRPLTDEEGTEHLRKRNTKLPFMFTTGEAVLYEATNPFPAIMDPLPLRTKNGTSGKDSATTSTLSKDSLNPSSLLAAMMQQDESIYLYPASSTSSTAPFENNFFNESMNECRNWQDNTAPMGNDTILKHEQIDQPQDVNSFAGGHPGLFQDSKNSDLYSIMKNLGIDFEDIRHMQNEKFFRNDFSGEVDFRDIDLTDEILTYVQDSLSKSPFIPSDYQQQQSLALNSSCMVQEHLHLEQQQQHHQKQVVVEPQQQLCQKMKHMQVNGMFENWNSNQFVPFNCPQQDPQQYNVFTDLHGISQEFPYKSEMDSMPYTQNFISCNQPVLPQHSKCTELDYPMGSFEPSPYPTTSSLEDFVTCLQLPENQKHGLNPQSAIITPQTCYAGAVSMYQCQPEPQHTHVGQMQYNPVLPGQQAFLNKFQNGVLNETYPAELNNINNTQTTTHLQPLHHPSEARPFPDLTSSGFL
MDM2 E3 inh = Mdm2 E3 ligase (human) inhibition; 210,000 tested, 0.11% active; signal enhancement, % at 5 µM; cell-based MDM2 ubiquitination luciferase reporter, 2 h; 0 = plate control, 100 = twice control, blank-subtracted; AID 1230; Q00987;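 active = signal enhancement of 30% or more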;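 also: luminescence tracks abundance of the self-degrading MDM2-luciferase fusion protein; higher signal means inhibition of MDM2 E3 ligase activity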
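Material: Stable MDM2–luciferase fusion reporter cells | Amount: 2000 cells seeded into each well | Dosing: One concentration, 5 µM, with 0.2% DMSO | Incubation: 4 h cell settling then 2 h compound exposure, 37 °C | Measured by: Luciferase luminescence | Read-out basis: % enhancement relative to plate controls after blank subtraction | Benchmarks: Control and blank well means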
APP 5'UTR act = activates APP 5'UTR luciferase reporter. SH-SY5Y APP 5'UTR luciferase reporter, luminescence; zero percent = DMSO vehicle wells. activation, % at 2 µM. 190,000 tested, 1% active;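 active = activation above a set limit, based on mean plus 3 SD of controls, cut at about 140% in these data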
STAT1 act = activators of IFN-gamma induced STAT1 signaling; 200,000 tested, 2.6% active; NIH 3T3 STAT1-luciferase reporter, luminescence; 100% = IFN-gamma alone, no compound; activation (% of control), % at 5.5 µM;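 active = activation above the screen-wide mean activation plus 3 SD, cut at about 130% in these data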
Hits are given with their value; i = inactive; nt = not tested or not shown.

SMILES	NF-kB expr up	PERK inhibitor	AHR activator	MDM2 E3 inh	APP 5'UTR act	STAT1 act
COc1ccc(NC(=S)NNC(=O)c2ccccc2OC(F)F)cc1	i	i	118	i	i	i
CCN(CC(=O)Nc1c(F)cccc1F)C(=O)c1ccc(S(=O)(=O)N2CCC(C)CC2)cc1	nt	nt	i	nt	nt	nt
Cc1cc2nc(-c3ccc(SCC(=O)N4CCOCC4)nc3)[nH]c2cc1C	i	i	60	i	i	i
COc1ccc(/C=C/C(=O)N2CCOCC2)cc1OC	nt	nt	i	nt	nt	nt
COc1ccc(OC)c(-c2csc(NC(=O)C3COc4ccccc4O3)n2)c1 (stereo unspecified)	i	i	i	i	i	i
CCOc1ccc(NC(=O)c2c(OC)cccc2OC)cc1	i	i	51	i	i	i
Cc1c(Br)cccc1NC(=O)c1sccc1-n1cccc1	i	i	nt	i	i	i
CC(C)=C(NC(=O)c1ccccc1)C(=O)Nc1ccc(C(=O)O)cc1	nt	i	i	i	nt	nt
CC1(c2ccc3c(c2)OCCCO3)NC(=O)N(CC(=O)NCCc2ccccc2)C1=O (stereo unspecified)	nt	nt	i	nt	nt	nt
COc1ccc2c3c(cccc13)C(=O)N(O)C2=O	7.1	i	i	i	i	i
Cc1cc(C(=O)N/N=C/c2c[nH]c3ccccc23)c(C)o1	i	i	56	i	i	i
CS(=O)(=O)N1CCc2cc(C(=O)OCC(=O)c3ccccc3)ccc21	4	i	i	i	i	156
Cc1ccc(NC(=O)c2ccccc2)s1	6.6	i	i	i	160	i
O=c1sc(N2CCN(c3ccccc3F)CC2)nc2ccsc12	3.58	i	i	i	i	139.4
O=C(Nc1cccc(-c2nc3ccccc3[nH]2)c1)c1ccco1	i	i	51	i	i	i
COc1ccc(/C=C2\SC(=O)N(CCNC(=O)C3CCN(S(=O)(=O)c4cccs4)CC3)C2=O)cc1	i	i	i	i	i	138
CCOC(=O)C(CC)/C(C)=N\NC(=O)c1ccccc1O (stereo unspecified)	i	i	55.6	i	i	i
CCc1n[nH]c(=S)n1/N=C/c1cc(Br)c(OC)cc1OC	i	i	76	i	i	i
NC(=O)c1ccc(NC(=O)CSc2nnc(-c3ccc4c(c3)OCO4)o2)cc1	nt	nt	i	nt	nt	nt
CCCn1c(=O)c2c(nc3n2CCCN3CCc2ccccc2)n(C)c1=O	nt	nt	i	nt	nt	nt
CCOC(=O)c1oc2ccc(/C=N/O)c(Cl)c2c1C	i	i	i	i	i	132
CNC(=S)N/N=C(\C)c1ccc2c(c1)OCO2	i	i	72	i	i	i
COc1ccc(C(=O)Nc2ccc(Cn3ccnc3)cc2)cc1OC	nt	nt	50.9	nt	nt	nt
Nc1cccc2nc3ccccc3cc12	3.9	i	i	i	nt	172
Cc1ccc(NC(=O)c2cc(C)nc3ccccc23)cc1	nt	nt	67.5	nt	nt	nt
SMILES	NF-kB expr up	PERK inhibitor	AHR activator	MDM2 E3 inh	APP 5'UTR act	STAT1 act
Cc1ccc(C(C)C)cc1OCC(=O)N1CCN(C(=O)c2ccco2)CC1	nt	nt	i	nt	nt	nt
Cc1sc(NC(=O)c2ccccc2F)c(CN2CCCCC2C)c1C (stereo unspecified)	i	i	i	i	i	137
O=C1C(Nc2ccccc2)=C/C(=N/S(=O)(=O)c2cccs2)c2ccccc21	i	i	i	i	i	i
CCO[C@@H]1OC(C(=O)NCc2nc3ccccc3[nH]2)=C[C@H](c2ccc(C(F)(F)F)cc2)[C@H]1CCCO	i	i	i	nt	i	i
O=C(OCCCN1CCOCC1)c1ccc(O)c(O)c1	nt	3.4	i	i	nt	nt
O=C(Nc1ccc2c(c1)OCO2)Nc1ccccn1	i	i	i	i	i	148
COc1ccc(NC(=S)NC(=O)c2ccc3c(c2)OCCO3)cc1	nt	nt	i	nt	nt	nt
COc1ccc(N(CC(=O)NC2CCCC2)C(=O)Cn2nnc(-c3ccc(F)cc3)n2)cc1	nt	nt	i	nt	nt	nt
COc1ccc(C(=O)Nc2ccccc2C(=O)Nc2cc(C)ccn2)cc1	nt	nt	56.5	nt	nt	nt
Cc1ccc(CNC(=O)/C=C/c2ccccc2Cl)cc1	i	3.0	i	i	i	i
Cc1cc(C(F)(F)F)nc(-n2cc(-c3cccc(N)c3)nn2)n1	i	i	i	i	i	i
CCOC(=O)C(C)On1c(-c2ccc(Cl)cc2)nc2ccc([N+](=O)[O-])cc21 (stereo unspecified)	5.8	i	i	i	i	133
O=C(N/N=C/c1c[nH]c2ccc(Br)cc12)c1ccncc1	i	i	74	i	i	i
CCOC(=O)c1c(N)sc(C(=O)Nc2ccc3c(c2)OCO3)c1C	5.49	i	i	i	i	i
CC(OC(=O)Cc1c[nH]c2ccccc12)C(=O)NC1CCCCC1C (stereo unspecified)	nt	nt	i	nt	nt	nt
CCOc1nc(Nc2ccccc2F)nc(OCC)n1	nt	nt	i	nt	nt	nt
COc1ccc(/C=C2\CCCC3C2=NN(C(=O)CSc2n[nH]c(N)n2)C3c2ccc(OC)cc2)cc1 (stereo unspecified)	i	i	i	i	i	i
O=C(CC1SC(=O)N(Cc2cccc3ccccc23)C1=O)Nc1nccs1 (stereo unspecified)	i	i	71.4	i	i	i
O=C(Nc1ncc2c(n1)-c1ccccc1CC2)c1ccc(Cl)cc1	i	i	74.9	i	i	i
CC1=CC(=O)c2ccccc2C1=O	i	i	i	nt	i	i
O=S(=O)(c1ccccc1)c1cnc(-c2ccccc2)nc1N1CCCC1	i	i	i	i	i	146
Cc1cccc(N2CCN(Cc3nc(CC4CC4)no3)CC2)n1	i	i	i	i	i	i
CSc1ccc(-c2nnn(Cc3ccccn3)n2)cc1	i	i	i	i	i	139.5
CSc1nc(N)nc2c1ncn2CC(=O)Nc1ccc(C)c(C)c1	nt	nt	i	nt	nt	nt
O=C(OCc1nc2ccccc2s1)c1ccc(Br)o1	i	i	i	i	i	i
SMILES	NF-kB expr up	PERK inhibitor	AHR activator	MDM2 E3 inh	APP 5'UTR act	STAT1 act
O=C(Nc1nc2c(s1)CCCC2)c1cc(-c2ccccc2)nc2ccccc12	i	i	i	i	i	i
Cc1cc(=O)[nH]c(NN=C2CCC(C(C)(C)C)CC2)n1 (stereo unspecified)	i	i	i	i	i	i
CCOC(=O)c1ccc(N/C=C/C(=O)c2ccco2)cc1	5.2	i	i	i	i	i
CCOC(=O)C1CCCN(C(=O)c2cc3cc(F)ccc3[nH]2)C1 (stereo unspecified)	nt	nt	50.1	nt	nt	nt
Cc1cccc(/C=C2\CCC(=C3SCCCS3)C2=O)c1	i	i	i	i	172	i
O=C(O)CCC(=O)Nc1nc2ccccc2s1	i	i	i	i	i	i
O=C(O)CN1C(=O)/C(=C\c2cccc(OCc3ccc(Cl)cc3)c2)SC1=S	nt	nt	i	nt	nt	nt
O=C(Nc1nc2ccccc2[nH]1)c1ccc(F)cc1	i	i	i	i	i	i
Cc1cccc(N=Nc2ccc(O)c3ncccc23)c1	i	i	70.3	i	i	i
CC(=O)c1ccc(NC(=O)c2cc3ccccc3o2)cc1	nt	nt	i	nt	nt	nt
CN(C(=O)CSc1nnnn1C)C1(C#N)CCCCC1	nt	nt	i	nt	nt	nt
C=CCn1c(C(C)NC(=O)c2cccc(C)c2)n[nH]c1=S (stereo unspecified)	3.3	i	i	i	i	i
O=C(c1ccco1)N1CCCC(c2nc(-c3ccc(S(=O)(=O)NCc4ccccc4)cc3)no2)C1 (stereo unspecified)	i	i	i	i	i	i
Cc1c(C(=O)Nc2ccc(Cl)cc2)c2ccccn2c1CCc1ccncc1	i	i	86.8	i	i	i
CC1=C/C(=N\OS(=O)(=O)c2ccccc2)C(C)=CC1=O	9.8	i	i	i	i	i
Cc1nc(Cl)sc1C(=O)Nc1cc(F)cc(F)c1	nt	nt	i	nt	nt	nt

Source: PubChem
